# CRFR2-BP antag: antagonists of CRF-BP/CRF-R2 complex, primary screen, cell-based, HEK293, calcium dye fluorescence, uHTS. CRF-induced calcium fluorescence. inhibition, % at 11.8 µM. 350,000 compounds, 0.59% hits. AID 588475, 2011;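 active = inhibition of the ligand-induced calcium signal above about 50% at the single tested concentration, limit read from the data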
# RTF Ca sens act: cardiac RTF calcium sensitivity activators, primary screen, biochemical, IANBD-TnC fluorescence, EC20 calcium; Troponin I, cardiac muscle (Homo sapiens) + Troponin T, cardiac muscle (Homo sapiens) + …; IANBD-labeled TnC RTF fluorescence at EC20 calcium; 0% EC20 calcium, 100% full calcium; activation, % at 7.2 µM; 340,000 compounds, 0.24% hits; AID 493008, 2010;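 active = activation above the mean over all tested compounds plus 3 SD, cut at about 30% in these data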;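 also: rise in fluorescence read as greater calcium sensitivity of cardiac thin filaments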
# DDE Tn7 FP inh: inhibitors of Tn7 peptide binding to fibrin DD(E), primary screen, biochemical, fluorescence polarization, human fibrin, Tn7 probe. Fibrinogen beta chain (Homo sapiens), P02675. FP displacement of FITC-Tn7 peptide from fibrin DD(E); 0% = median of compound wells per plate. inhibition, % at 8.3 µM. 370,000 compounds, 0.13% hits. AID 720508, 2013;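 active = inhibition above the mean of compounds falling within the control limits plus 3 SD of them, cut at about 14% in these data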;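 also: 0% = plate median of compound wells and 100% = 10 µM Aha-Tn7 peptide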
# Target sequence (P02675 whole entry, looked up): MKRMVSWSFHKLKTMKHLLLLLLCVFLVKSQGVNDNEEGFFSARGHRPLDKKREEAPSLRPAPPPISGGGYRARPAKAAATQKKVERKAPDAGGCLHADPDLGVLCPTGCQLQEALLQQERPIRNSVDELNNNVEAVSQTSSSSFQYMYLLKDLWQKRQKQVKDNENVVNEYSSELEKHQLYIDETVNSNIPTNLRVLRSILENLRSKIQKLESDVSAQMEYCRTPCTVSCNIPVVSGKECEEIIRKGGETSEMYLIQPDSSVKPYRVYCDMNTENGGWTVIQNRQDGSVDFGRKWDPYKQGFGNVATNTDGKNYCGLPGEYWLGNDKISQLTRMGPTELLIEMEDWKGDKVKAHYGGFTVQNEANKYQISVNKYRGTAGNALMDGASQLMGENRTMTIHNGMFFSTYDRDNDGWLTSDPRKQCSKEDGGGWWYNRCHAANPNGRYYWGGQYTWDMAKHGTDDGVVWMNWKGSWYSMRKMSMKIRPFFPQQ
#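 System: human fibrin DD(E); quantity: Fibrin-DD(E) at 2 µM final; also added: fluorescent Tn7 probe at 0.1 µM; compound dosing: single nominal test concentration of 8.3 µM per compound; schedule: 10 min preincubation, 3 h with tracer, room temperature; detection: fluorescence polarization of the labelled Tn7 tracer; repeats: one replicate per compound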
# CRFBP-R2 agonist: agonists of CRF-BP/CRF-R2 complex, primary screen, cell-based, HEK293, calcium dye fluorescence, uHTS; CRF-binding protein / CRF receptor 2 complex (human); calcium dye fluorescence (FLIPR); percent of saturating CRF peptide response; activation, % at 13.2 µM; 350,000 compounds, 0.46% hits;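 active = activation of at least 50%, plus an integration ratio under a set limit after plate pattern correction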;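 also: plate controls were neutral control wells without compound for no effect and CRF at EC100 for full effect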
# Tn6 DDE FP: inhibitors of Tn6 peptide binding to fibrin DD(E), primary screen, biochemical, fluorescence polarization, human fibrin, Tn6 probe. Fibrinogen beta chain (Homo sapiens), P02675. Fibrin DD(E) TRITC-Tn6 fluorescence polarization displacement. 370,000 compounds, 0.21% hits. AID 720509, 2013. inhibition, % at 8.3 µM;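 active = inhibition above a per-campaign cutoff: mean of compounds within control limits plus 3 SD, cut at about 15% in these data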;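 also: 0% = median of all compound wells on the plate and 100% = blocking peptide control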
# RTF Ca sens inh: cardiac RTF calcium sensitivity inhibitors, primary screen, biochemical, IANBD-TnC fluorescence, EC70 calcium | inhibition, % at 7.15 µM | AID 493244, 2011 | 340,000 compounds, 0.12% hits | IANBD-labeled cardiac RTF, Ca2+ fluorescence;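 active = inhibition above the mean inhibition of all tested compounds plus 3 SD, cut at about 17% in these data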;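 also: assay run at fixed EC70 calcium of 1.6 mM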
# Tn6 DDE ctr: DD(E)-Tn6 binding inhibition, counter-screen | shares compounds with Tn6 DDE FP | inhibition, % at 8.3 µM | 680 compounds, 2% hits | Fibrin DD(E), TRITC-Tn6 fluorescence polarization displacement; 0% = median of compound wells, not DMSO;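 active = inhibition above the mean of test compounds lying between the control limits plus 3 SD of those, cut at about 14% in these data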;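 also: 0% = median of compound wells and 100% = wells with Aha-Tn7 blocking peptide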
# Tn6 DDE conf: inhibitors of Tn6 peptide binding to fibrin DD(E), confirmation, biochemical, fluorescence polarization, human fibrin, Tn6 probe | shares compounds with Tn6 DDE FP | FP displacement of TRITC-Tn6 peptide from DD(E); 0% = per-plate median of test wells | inhibition, % at 8.3 µM | 680 compounds, 10% hits | AID 720631, 2013;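 active = inhibition above the mean of compounds lying within the control limits plus 3 SD, cut at about 16% in these data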;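 also: 100% = high control wells holding a competing inhibitor peptide at 10 µM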
# * hit, by the source's call; i = inactive; . = no result shown; + = active, no number; ! = not confirmed by another sample. Rows were chosen to be rich in hits. Some 1.4% of all compounds tested hit in one or more screens of this group.
SMILES,CRFR2-BP antag,RTF Ca sens act,DDE Tn7 FP inh,CRFBP-R2 agonist,Tn6 DDE FP,RTF Ca sens inh,Tn6 DDE ctr,Tn6 DDE conf
O=C(NC1CCCCN(Cc2ccc(OC(F)(F)F)cc2)C1=O)c1ccc2ccccc2c1 (stereo not given),.,.,8,.,0,.,.,.
O=C(CN1C(=O)c2cccnc2Oc2ccc(Cl)cc21)N1CCCC1,-3,-2,3,-1,16*,-13,1,0
O=C(COc1ccc2ccccc2c1)NCCc1ccc2c(c1)OCCO2,-60,-4,-1,0,18*,6,-1,-10
O=C(NC1CCN(Cc2ccccc2)C1)c1cc(S(=O)(=O)N2CCOCC2)ccc1Cl (stereo not given),17,-3,4,-1,0,2,.,.
Clc1ccc([C@H]2OC[C@@]3(CNCc4ccccc4)CS[C@H](c4ccc(Cl)cc4)N23)cc1,.,.,5,.,-1,.,.,.
Cc1ccc(-c2csc3ncnc(N4CCN(c5ccccc5O)CC4)c23)cc1,-25,3,4,1,16*,-1,4,-2
CC(=O)c1cccc(NC(=O)COC(=O)c2n[nH]c3ccccc23)c1,3,-1,-3,0,16*,-9,6,-4
N#Cc1nc(COc2ccc(Br)cc2)oc1N1CCCCCC1,31,9,8,1,-1,1,.,.
Cn1c(NCc2ccccc2F)nc2cc(-c3cccc(Cl)c3)sc2c1=O,.,.,-3,.,-1,.,.,.
Cc1ccccc1C(C(=O)NCc1ccco1)N(CC1CCCO1)C(=O)Cn1nnc2ccccc21 (stereo not given),-3,4,3,-1,19*,-1,2,-2
COc1ccc(/C=C/c2cccc[n+]2C)c(O)c1,6,-10,5,-1,5,-3,.,.
CCOC(=O)c1c(C)[nH]c(O)c1C=Nc1ccc(Cl)cc1,-33,5,-4,18,32*,-4,2,-3
CCC(C)[C@@H](C(=O)OC)N(Cc1cn(Cc2ccccc2)nn1)S(=O)(=O)c1ccccc1Br (stereo not given in full),.,.,2,.,0,.,.,.
O=C(Nc1ccccc1N1CCCC1)c1ccc(Cl)cc1Cl,27,-3,4,-3,16*,-3,0,-4
Cc1cccc(NC(=S)NCc2ccc3c(c2)cc(C)n3C)c1C,1,4,-5,-4,23*,3,4,-1
C=CCNC(=S)N1CCC2CC1c1c(Cl)cccc12 (stereo not given),5,.,5,-1,6,.,.,.
Cc1cc(CN(C)C(=O)CC2C(=O)NCCN2Cc2ccc(-c3ccccc3)cc2)on1 (stereo not given),-2,3,2,3,16*,-4,-2,-14
O=C(Nc1ccc2c(c1)OCO2)c1c[nH]c(=O)n(-c2ccc(F)cc2)c1=O,16,-7,1,-3,15*,1,5,4
NC(=O)c1ccc(-n2nc(C(F)(F)F)c3c2CCCC3)cc1,-10,-2,5,2,-1,-1,.,.
O=C(O)CCN(Cc1ccccc1)S(=O)(=O)c1ccc(Cl)cc1F,-26,1,4,-2,16*,-12,-1,-4
COc1ccc(C(=O)NNC(=S)NC(=O)c2cccs2)cc1,-22,2,-1,43,-2,-3,.,.
CN(c1ccccc1)S(=O)(=O)c1ccc(Cl)c(C(=O)Nc2ccc(-c3nc4ccccc4[nH]3)cc2)c1,10,8,11,0,39*,-3,-1,21*
CC(=O)c1nc(N2C(=O)CC(Cc3cc(C)cc(C)c3)C2=O)sc1C (stereo not given),-50,-6,-1,-2,0,-5,.,.
O=C(C1CCCN1S(=O)(=O)c1ccccc1[N+](=O)[O-])N1CCN(c2ccccc2)CC1 (stereo not given),.,.,3,.,-5,.,.,.
Cc1ccc(NC(=O)C(C)Sc2nnc(C)n2C)cc1 (stereo not given),12,-5,-3,0,15*,-2,6,1
SMILES,CRFR2-BP antag,RTF Ca sens act,DDE Tn7 FP inh,CRFBP-R2 agonist,Tn6 DDE FP,RTF Ca sens inh,Tn6 DDE ctr,Tn6 DDE conf
CC(c1ccccc1)N1C(=O)c2ccc(C(=O)Nc3ccccc3C(=O)O)cc2C1=O (stereo not given),1,-1,-3,0,-4,0,.,.
O=C(Cc1ccccc1)NC1CCCc2c1cnn2-c1ccc(F)cc1F (stereo not given),.,.,3,.,0,.,.,.
CCC[C@H]1[C@@H](NS(=O)(=O)c2ccccc2[N+](=O)[O-])CC[C@@]23CCCN2C(=O)CCC[C@@H]13,.,.,-2,.,-3,.,.,.
O=C1N=C(N2CCN(c3ccccc3)CC2)S/C1=C/c1ccco1,3,-6,3,-7,17*,-1,9,2
O=C(Nc1ccc(Cl)cc1)c1csc(-c2ccccc2)n1,8,-1,6,9,28*,-1,10,26*
CCOC(=O)CNC(=O)N(C)[C@H]1C[C@H]2c3[nH]c4ccccc4c3CCN2C(=O)[C@H]1[C@H](C)O,.,.,5,.,2,.,.,.
CCCCC[C@@H](O)c1cc2ccccc2c(=O)o1,-3,-5,4,0,16*,-8,0,-3
O=C(O)c1ccccc1-c1c2cc(I)c(=O)c(I)c-2oc2c(I)c(O)c(I)cc12,-255,501*,-98,243*,+,i,-156,93*
Cc1ccc(C(=O)N2CCCC(C(F)(F)F)C2)cc1S(=O)(=O)N1CCCCC1 (stereo not given),-12,2,-4,-1,16*,-1,2,-8
CCN1CCN(c2nc3ccccn3c(=O)c2C=O)CC1,-20,-2,6,6,3,-10,.,.
O=C(Cn1nnc(-c2ccc(N3CCOCC3)cc2)n1)c1cccc(F)c1,.,.,3,.,5,.,.,.
O=C(Nc1cccc(C(F)(F)F)c1)OC1CC2CC1[C@H]1CCCCN1[C@H]2Cc1ccccc1 (stereo not given in full),.,.,1,.,0,.,.,.

# High-throughput results as filed in PubChem BioAssay.
